Test results: the EternaBench riboswitch data

System: MS2 coat protein
Test: apparent Kd, MS2 coat protein; higher = weaker binding; RNA-MaP array
Method in brief: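 Fluorescently labeled MS2 coat protein, from 1.5 nM to 3 μM, was incubated at room temperature with designed RNAs transcribed on an Illumina sequencing chip from sequenced DNA templates. Times ran from 0.8–1.5 h at the lowest concentrations to 10–20 min at the highest, in Tris-HCl pH 7.5 buffer with KCl, MgCl2, BSA, DTT, tRNA and Tween20, with or without input ligand. Each apparent Kd is the median of per-cluster binding-curve fits, and designs with fewer than 10 measured clusters were excluded.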

[1] = designed as: ON switch for flavin mononucleotide, no ligand
[2] = ligand present: flavin mononucleotide, designed as: ON switch for flavin mononucleotide
[3] = designed as: OFF switch for flavin mononucleotide, no ligand
[4] = ligand present: flavin mononucleotide, designed as: OFF switch for flavin mononucleotide
[5] = designed as: OFF switch for tryptophan, no ligand
[6] = ligand present: tryptophan, designed as: OFF switch for tryptophan
[7] = designed as: ON switch for tryptophan, no ligand
[8] = ligand present: tryptophan, designed as: ON switch for tryptophan
[9] = designed as: ON switch for theophylline, no ligand
[10] = ligand present: theophylline, designed as: ON switch for theophylline

GUGCUGAAUACGUAGGAUAUAGUGUGUGCGACAUGAGGAUCACCCAUGUAAAUUGCCCAUCAGAGCUAGAAGGACGAAUCUUCGUG
apparent Kd [1]: 15.5 nM
apparent Kd [2]: 8.78 nM

CUAGGUCAGCUAGGAUAUACUUCUUGCAUGGAUGUAGAAGGAGCGAUAAGAUCUACAUGAGGAUCACCCAUGUUACUUAGGGUG
apparent Kd [3]: 290 nM
apparent Kd [4]: 131 nM

ACUCGGCAUCAUGAUACCAGAGAGCCCGAGAUGCCUUAACACAUGAGGAUCACCCAUGUACUCCCUUGGCAGCAUCAUGCACUAU
apparent Kd (designed as: OFF switch for theophylline, no ligand): 19.4 nM
apparent Kd (ligand present: theophylline, designed as: OFF switch for theophylline): 24.4 nM

ACAGUAAAUGUGUAGGAUAUGAACUAAACCACAUGAGGAUCACCCAUGUAACGAUUGGAUGGCCUUCAGAAGGACAGGGUUAUUGC
apparent Kd [1]: 304 nM
apparent Kd [2]: 215 nM

CGACGUCACGUGAGGAUAUGAUUGCUGCAAAUCAGUCAGAAGGCACAUGAGGAUCACCCAUGUCACCAAUACGA
apparent Kd [3]: 7.15 nM
apparent Kd [4]: 10.3 nM

AACGAAUGAGGAUAUACAUGAGGAUCACCCAUGUGAAAGGGAGGUUGAAGAUUUGACAGUAGAAGGCAUAUGAC
apparent Kd [3]: 94.2 nM
apparent Kd [4]: 80 nM

AUUCAUCUCUAGAAGGGACUGCACAAAACACAGAAUUCUUACAUGAGGAUCACCCAUGUUGUGGGUCAGGAUAUAGGCAGGCCA
apparent Kd [1]: 25.3 nM
apparent Kd [2]: 20.1 nM

CCGGUCCACUAGGAUAUGCGGAGUGUAUAUCACGCAGAAGGAGUCACAUGAGGAUCACCCAUGUGCGUGGGUUG
apparent Kd [3]: 9.4 nM
apparent Kd [4]: 9.16 nM

AUGAGUGGCCUGACAUGAGGAUCACCCAUGUCAAAUAAUGCAAGAAGGGACCUUUAUUCAAGGUGUCAGGAUAUUGAUUAAACC
apparent Kd [1]: 15.8 nM
apparent Kd [2]: 12.9 nM

ACCAACCACACCCUUCACUGUUUUCGCCGCCGAGGACCGGUACGGCCGCCACUCGUACAAAGACAUGAGGAUCACCCAUGUGCCU
apparent Kd [5]: 14.5 nM
apparent Kd [6]: 21.4 nM

CGACUGAAUAGGCAGUACACAUGAGGAUCACCCAUGUUAGCAAGAAGGCAAGAGCCAGCGGAGCUUGAGGAUAUUGAAGAUCUC
apparent Kd [1]: 27.2 nM
apparent Kd [2]: 27.4 nM

UUGUGGUAGGCGCAUACUCAUUUAUACAAGCGAGGACCGGUACGGCCGCCACUCGGAAUAAAACAUGAGGAUCACCCAUGUACCG
apparent Kd [5]: 13.7 nM
apparent Kd [6]: 19.1 nM

ACUAGACAUGAGGAUCACCCAUGUGAGGAUAUCUUGCUAUGCACUAUGGGCCAACGGAAGAGAAGGCACUGGGA
apparent Kd [3]: 45.7 nM
apparent Kd [4]: 93.2 nM

AUCAGUCUAGAAGGAUAUCAGCCCGAAGCCGAGUGAGAAGGUCUAGACAUGAGGAUCACCCAUGUCACAGCAACUAUCAAGAAC
apparent Kd [3]: 9.74 nM
apparent Kd [4]: 19.1 nM

AUUCCAAUAGGAUAUACAUGAGGAUCACCCAUGUGAUGAGCCCGUAAGACAGACGUCAGUAGAAGGAUUAGGAA
apparent Kd [3]: 24.5 nM
apparent Kd [4]: 31.7 nM

AUUAGCAUCCAAGGAUAUCAGUUGGCCCGCAGGUGAGAAGGUGGAUUCUGGGCGCCGCGUGGGACACAUGAGGAUCACCCAUGU
apparent Kd [3]: 30.3 nM
apparent Kd [4]: 26 nM

CCGUGGCAUCAACAGGAUAUGCUAUCAAAGACAUGAGGAUCACCCAUGUGGGUAUAUUACUUCCGGCAGAAGGGUUUAAGGGUUAC
apparent Kd [1]: 36.6 nM
apparent Kd [2]: 28.9 nM

UCCCGACAUGAGGAUCACCCAUGUCCAUUGUCGGUCGAGAGUAAGGAUAUAGAUAAUCAGGAGAACUAGAAGGUACUGUUAGCG
apparent Kd [3]: 530 nM
apparent Kd [4]: 164 nM

GAUAACAUGAGGAUCACCCAUGUGGCGUCGCGAGGACCGGUACGGCCGCCACUCGGCAGUUCAACUCGAAUAUAGUGAUCGAAGU
apparent Kd [7]: 138 nM
apparent Kd [8]: 87.5 nM

GCAGUAAGAGAGGAUAUGAUGGACGCAAGGGCGUCAGAAGGCUCUACAUGAGGAUCACCCAUGUGAAGUUCAUA
apparent Kd [3]: 6.12 nM
apparent Kd [4]: 6.52 nM

UCAUACAUGAGGAUCACCCAUGUUCGUGGGCGAGGACCGGUACGGCCGCCACUCGUACUAACGGUUUCUUAAACUUCCUUUCGAG
apparent Kd [7]: 25.6 nM
apparent Kd [8]: 17.2 nM

GCAAAGUAAGAAGGAUAUGCGUCCGGUGAACAACAACGCGAUCGAACAUGAGGAUCACCCAUGUCGCAGAAGGUCUGAGAAUUC
apparent Kd [3]: 27.4 nM
apparent Kd [4]: 40.3 nM

AUAAAACGAGUGCAGGAUAUUCCGUCGCGCACAUGAGGAUCACCCAUGUCAAUUGGGCAUCGUACGAAGAAGGGCAAAUACCAGCG
apparent Kd [1]: 116 nM
apparent Kd [2]: 76.4 nM

GACAUGAGGAUCACCCAUGUUUCGGUUACAUUGUAAUCAUGAUAGGAUAUCUCUGCUGUGGUGAGAGAGAAGGAUCGUCUGCUU
apparent Kd [1]: 13 nM
apparent Kd [2]: 10.6 nM

AUGUUCGAACAUGAGGAUCACCCAUGUGAACCUCAUAAACGUAGAAGGCGACCGAGUUUAUGGGUCGAGGAUAUACCUCGAGAA
apparent Kd [3]: 334 nM
apparent Kd [4]: 554 nM

GGAUCGCGAGGAUAUACAUGAGGAUCACCCAUGUUUACUCACACAUUUUUAUUCUUCCGUAGAAGGCGCGCAAG
apparent Kd [3]: 5.52 nM
apparent Kd [4]: 5.4 nM

AUUGAGACCUAGAAGGCGAAAACAUGAGGAUCACCCAUGUAGAUAACACCUACAUGAGCGAAAUACGAGGAUAUAGGAAAACUC
apparent Kd [3]: 356 nM
apparent Kd [4]: 351 nM

ACUUGUGAGUCGGCCGCCACUCACCGGUAGUGUCACUCGUUCACAAACAUGAGGAUCACCCAUGUGAGGACCGGGACAGUCGGGU
apparent Kd [5]: 17.2 nM
apparent Kd [6]: 25.8 nM

UAAGCACAUGAGGAUCACCCAUGUGAGGAUAUGAGUGUCGGUCGAGAAGAGCGUCCAAUCAGAAGGCACAGGAU
apparent Kd [3]: 12.9 nM
apparent Kd [4]: 11.6 nM

CGCCCAGUUACGGCCGCCACUUCGAUGGCAAAUGUCGAGCCUCCACAUGAGGAUCACCCAUGUCGAAGGACCGGGUACUGCUUGC
apparent Kd [7]: 31.9 nM
apparent Kd [8]: 110 nM

CGGGCGAAGCCUUUCACAUGAGGAUCACCCAUGUCUAAUACGAAGGAUAUCCUCGCCGGAGCUAAGGAGAAGGUCGACAUAGUU
apparent Kd [3]: 18.9 nM
apparent Kd [4]: 19.2 nM

AAUCAUAAUAAAGGAUAUACAACACAACAGGUGGUAGAAGGAUAUGGAGAUGGAACACACAUGAGGAUCACCCAUGUAAAUAGC
apparent Kd [1]: 13 nM
apparent Kd [2]: 9.95 nM

AAACACUCAUAAGGAUAUGCAGCGCUUAGACAUGAGGAUCACCCAUGUGAUGCAGGGAAGUCCCGGCAGAAGGUAAGUAAGUAC
apparent Kd [1]: 14.4 nM
apparent Kd [2]: 13 nM

UGAAUGCACCAGAAGGCUGGAAGAGUAUUUAACAGAGGAUAUGGAACAUAAAGAUCACAUGAGGAUCACCCAUGUACACAUAAC
apparent Kd [1]: 34.5 nM
apparent Kd [2]: 11.1 nM

GCCCAUUAAGACAUGAGGAUCACCCAUGUCACCGGGUAUGCCAGAAGGCUCUUAUAGAAGUAACGAGAGGAUAUGGGUGCUACU
apparent Kd [1]: 23.3 nM
apparent Kd [2]: 13.8 nM

GCCAGUGUCUAGGAUAUCACGCCGCGUUGCAGGUGAGAAGGAGACACAUGAGGAUCACCCAUGUGUCCGAUAGG
apparent Kd [3]: 7.12 nM
apparent Kd [4]: 9.49 nM

UUGCAAGUAGGAUAUAGUAGCGAAUACAUGAGGAUCACCCAUGUAGCCAGUGUAUUGCUUCUAGAAGGACUUCUCC
apparent Kd [3]: 29.3 nM
apparent Kd [4]: 34.9 nM

AACAUGGAUCAAGGAUAUGCAAAGCGCUCGAUAAACAUGAGGAUCACCCAUGUGGCAGUCACAACGCAGAAGGUGACUAUAAUA
apparent Kd [1]: 29.9 nM
apparent Kd [2]: 19.3 nM

AAGCGCAAAGGAUAUAGCCGAUCCAACAUGAGGAUCACCCAUGUGACUUCCGACAUCAAGCUAGAAGGUUGAUGCA
apparent Kd [3]: 47.6 nM
apparent Kd [4]: 41 nM

UCAAGCGAAGGAUAUACAUGAGGAUCACCCAUGUUGGCUAGAAUGAAAGACGGAUUAUGUAGAAGGUCGUGUGC
apparent Kd [3]: 20.3 nM
apparent Kd [4]: 17.6 nM

UGGUAUGAAGGAUAUGACUAAGUUCACAUGAGGAUCACCCAUGUAACGUCCUCGACAUGUUCAGAAGGUCAGGCGA
apparent Kd [3]: 11.7 nM
apparent Kd [4]: 11.4 nM

UAUAGGACUUAAGGAUAUGGCACCGGUGUCCCGCCAGAAGGUAAGGACCACACAUGAGGAUCACCCAUGUUCUCGAGAAUGGGA
apparent Kd [1]: 145 nM
apparent Kd [2]: 112 nM

UGUUGCAGCCACAUGAGGAUCACCCAUGUGCUCAGGAUCGUUGAGGAUAUCGAGGUAGGGUCAGCCGAGAAGGCAAGGGUCGCG
apparent Kd [1]: 10.5 nM
apparent Kd [2]: 8.64 nM

GAAGCUCGCGAUGAUACCAGCUCGACUGAUAACAUGAGGAUCACCCAUGUUGUGCGCCCUAGCCCUUGGCAGCAUGACAUAUUCG
apparent Kd [9]: 110 nM
apparent Kd [10]: 71.1 nM

AAUCCAAGAAAUGAUACCAGUCCCACUCAGGACAUGAGGAUCACCCAUGUAAUACAGGGAGACCCUUGGCAGCAUCGAAUAAACA
apparent Kd [9]: 432 nM
apparent Kd [10]: 82.7 nM

ACAUGCUCUGAGGAUAUCAAUAAUCCCUAUUACUGAGAAGGCAGCACAUGAGGAUCACCCAUGUGAGGUGAGUC
apparent Kd [3]: 34.5 nM
apparent Kd [4]: 58.8 nM

CGAACGGGCCACACUACAUGAGGAUCACCCAUGUUCGAAGAUAGAAGGUGUAGCUGGCCUCGUUACAAGGAUAUAUCUUAUACC
apparent Kd [3]: 29.2 nM
apparent Kd [4]: 27.4 nM

GGAAGUGUCUAGGAUAUCCUUCGAUCUAUGGCAGGAGAAGGAGAUACAUGAGGAUCACCCAUGUAGGUACGGGC
apparent Kd [3]: 7.1 nM
apparent Kd [4]: 6.75 nM

UUUUACAUGAGGAUCACCCAUGUGCGGCGCCGAGGACCGGUACGGCCGCCACUCGCAUGGGCAUGCCGCGAUAUCAUUCCUGAAC
apparent Kd [7]: 96.2 nM
apparent Kd [8]: 103 nM

UUUACAUGAGGAUCACCCAUGUUCCCUUGUGACACGUUUUUCAGAAGGACAGGCAUAAUUUGGAUGUAGGAUAUGAAUUAGUGC
apparent Kd [3]: 24.9 nM
apparent Kd [4]: 21.9 nM

UGUUUACAUGAGGAUCACCCAUGUGUUAUCGUAUUAGGAUAUGCAUGACGAUGAUUUUCGGCAGAAGGAAUGCGCA
apparent Kd [1]: 439 nM
apparent Kd [2]: 101 nM

AACUAACAUAGUUAACAACAUGAGGAUCACCCAUGUCGCAUGUAGGAUAUGGUAGAGGACACAACCCAGAAGGACAUAACAUAA
apparent Kd [1]: 41.9 nM
apparent Kd [2]: 22.9 nM

ACCUAGAGAUAGAAGGUUUAUAUGACCCUACAUGAGGAUCACCCAUGUUGUGGUAUUAUUCGUGAAAAGGAUAUAUCCCGUGAC
apparent Kd [1]: 7.6 nM
apparent Kd [2]: 7.52 nM

GAAAAUUCCUAGAAGGCGGAUUAUACUUGGUUGAACAUGAGGAUCACCCAUGUAUCUGGCAAACCCGAGGAUAUAGAUUUUCCA
apparent Kd [1]: 56.2 nM
apparent Kd [2]: 31.2 nM
